Assay results as given in ChEMBL document CHEMBL2390925, “Further studies on 2-arylacetamide pyridazin-3(2H)-ones: design, synthesis and evaluation of 4,6-disubstituted analogs as formyl peptide receptors (FPRs) agonists” (Eur J Med Chem, 2013).

How the values were obtained:
[1] = molecular target: T1, N-formyl peptide receptor 3 (Homo sapiens, UniProt P25089); assay: Agonist activity at FPR3 (unknown origin) transfected in human HL60 cells assessed as induction of Ca2+ mobilization; assay type: cell-based, HL-60
T1 sequence (P25089 whole entry): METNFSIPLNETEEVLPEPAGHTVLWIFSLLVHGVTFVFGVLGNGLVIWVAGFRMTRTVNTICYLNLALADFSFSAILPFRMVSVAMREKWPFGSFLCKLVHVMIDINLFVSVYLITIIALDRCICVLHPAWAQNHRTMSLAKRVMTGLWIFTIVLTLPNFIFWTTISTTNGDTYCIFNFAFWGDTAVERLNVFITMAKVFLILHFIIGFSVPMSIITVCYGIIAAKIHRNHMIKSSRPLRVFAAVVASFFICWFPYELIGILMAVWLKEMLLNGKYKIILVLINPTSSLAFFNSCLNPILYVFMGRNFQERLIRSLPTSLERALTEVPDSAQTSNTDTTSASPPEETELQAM

HL-60 [2] = assay: Cytotoxicity against human wild type HL60 cells at 5 to 20 uM after 60 mins by CellTitre-Glo luminescent assay; assay type: cell-based; details: hl-60, 1 h
In short: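 Wild-type HL-60 cells at 3×10^4 cells/well were exposed to 5, 10 or 20 µM compound for 60 min at 37 °C in 5% CO2. Samples were equilibrated to room temperature for 30 min before the CellTiter-Glo luminescence read. Triplicate samples; the experiment was representative of two.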

HL-60 [3] = assay: Effect on Ca2+ mobilization in human wild type HL60 cells; assay type: functional, cell-based
In short: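 Wild-type, non-transfected HL-60 cells, grown without G418, were run in the same Fluo-4 Ca2+ flux assay. Fluorescence was monitored every 5 s for 240 s at room temperature.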

[4] = molecular target: T2, N-formyl peptide receptor 2 (Homo sapiens, UniProt P25090); assay: Agonist activity at FPR2 (unknown origin) transfected in human HL60 cells assessed as induction of Ca2+ mobilization; assay type: functional, cell-based, HL-60
T2 sequence (P25090 whole entry): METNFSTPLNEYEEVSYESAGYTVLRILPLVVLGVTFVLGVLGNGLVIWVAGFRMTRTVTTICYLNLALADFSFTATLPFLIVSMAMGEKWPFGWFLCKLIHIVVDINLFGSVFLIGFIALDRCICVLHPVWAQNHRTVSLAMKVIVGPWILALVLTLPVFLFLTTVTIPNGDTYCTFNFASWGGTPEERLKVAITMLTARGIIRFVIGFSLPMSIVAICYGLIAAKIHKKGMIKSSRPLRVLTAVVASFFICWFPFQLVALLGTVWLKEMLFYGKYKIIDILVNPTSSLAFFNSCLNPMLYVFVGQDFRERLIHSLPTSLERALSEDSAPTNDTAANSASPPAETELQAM

fMet-Leu-Phe receptor = molecular target: T3, fMet-Leu-Phe receptor (Homo sapiens, UniProt P21462); assay: Agonist activity at FPR1 (unknown origin) transfected in human HL60 cells assessed as induction of Ca2+ mobilization; assay type: functional, cell-based, HL-60
T3 sequence (P21462 whole entry): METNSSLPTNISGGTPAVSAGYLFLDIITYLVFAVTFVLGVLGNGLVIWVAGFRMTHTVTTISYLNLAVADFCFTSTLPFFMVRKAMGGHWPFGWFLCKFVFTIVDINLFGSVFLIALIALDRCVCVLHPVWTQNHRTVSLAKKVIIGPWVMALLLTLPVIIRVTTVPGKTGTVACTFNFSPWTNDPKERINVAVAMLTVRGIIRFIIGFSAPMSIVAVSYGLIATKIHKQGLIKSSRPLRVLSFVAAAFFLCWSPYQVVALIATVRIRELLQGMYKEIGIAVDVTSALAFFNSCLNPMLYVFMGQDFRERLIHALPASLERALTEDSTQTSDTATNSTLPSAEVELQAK

[5] = molecular target: T4, fMet-Leu-Phe receptor (Homo sapiens) (UniProt P21462); assay: Agonist activity at FPR1 (unknown origin) transfected in human HL60 cells assessed as induction of Ca2+ mobilization relative to fMLF; assay type: functional, cell-based; details: HL-60
T4 sequence (whole entry): T3 sequence (P21462 whole entry)
In short: (§1)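 Same Fluo-4 Ca2+ flux in transfected HL-60 cells. The peak fluorescence change over baseline was normalized to 5 nM fMLF for FPR1 cells and to 5 nM WKYMVm for FPR2 and FPR3 cells, each taken as 100%. Efficacy was read from 5–6 point dose-response curves.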

[6] = molecular target: fMet-Leu-Phe receptor 1/2 (Homo sapiens) (UniProt P21462+P25090); assay: Agonist activity at FPR1/FPR2 in human neutrophils assessed as induction of Ca2+ mobilization relative to fMLF; assay type: functional
In short: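 Neutrophils from healthy donors were isolated by dextran sedimentation, Histopaque 1077 gradient and hypotonic red cell lysis. […] Peak response was normalized to 5 nM fMLF as 100%. EC50 comes from 5–6 point curves, mean of three experiments with different donors.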

[7] = molecular target: T5, N-formyl peptide receptor 2 (Homo sapiens) (UniProt P25090); assay: Agonist activity at FPR2 (unknown origin) transfected in human HL60 cells assessed as induction of Ca2+ mobilization relative to WKYMVm; assay type: functional, cell-based; details: HL-60; in short: as §1
T5 sequence (whole entry): T2 sequence (P25090 whole entry)

SMILES | EC50 [1] [µM] | EC50 (HL-60 [3]) [µM] | EC50 [4] [µM] | EC50 (fMet-Leu-Phe receptor) [µM] | Efficacy [5] [%] | Efficacy [6] [%] | Efficacy [7] [%] | Activity (HL-60 [2])
COc1cccc(Cc2cc(-c3ccc(Cl)cc3)nn(CC(=O)Nc3ccc4c(c3)OCO4)c2=O)c1 | > 50 | > 50 | > 50 | > 50 | – | – | – | Non-toxic
COc1cccc(Cc2cc(-c3ccc(F)cc3)nn(CC(=O)Nc3ccc(F)cc3)c2=O)c1 | > 50 | > 50 | > 50 | > 50 | – | – | – | Non-toxic
COc1ccc(-c2cc(Cc3cccc(OC)c3)c(=O)n(CC(=O)Nc3ccc4c(c3)OCO4)n2)cc1 | > 50 | > 50 | > 50 | > 50 | – | – | – | Non-toxic
COc1ccc(Cc2cc(-c3cccs3)nn(CC(=O)Nc3ccc(Br)cc3)c2=O)cc1 | > 50 | > 50 | > 50 | > 50 | – | – | – | Non-toxic
Cc1cc(Cc2cccc3ccccc23)c(=O)n(CC(=O)Nc2ccc(Br)cc2)n1 | > 50 | > 50 | > 50 | 13.8 | 20 | – | – | Non-toxic
COc1cccc(Cc2cc(-c3ccc(Cl)cc3)nn(CC(=O)Nc3ccc(F)cc3)c2=O)c1 | > 50 | > 50 | > 50 | > 50 | – | – | – | Non-toxic
Cc1cc(Cc2cccc(Br)c2)c(=O)n(CC(=O)Nc2ccc(Br)cc2)n1 | > 50 | > 50 | > 50 | > 50 | – | – | – | Non-toxic
COc1cc(Cc2cc(C)nn(CC(=O)Nc3ccc(Br)cc3)c2=O)cc(OC)c1 | > 50 | > 50 | > 50 | > 50 | – | – | – | Non-toxic
COc1cccc(Cc2cc(-c3ccc(C)cc3)nn(CC(=O)Nc3ccc(F)cc3)c2=O)c1 | > 50 | > 50 | > 50 | > 50 | – | – | – | Non-toxic
Cc1cc(Cc2cccc(Cl)c2)c(=O)n(CC(=O)Nc2ccc(Br)cc2)n1 | > 50 | > 50 | – | – | 100 | 90 | – | Non-toxic
COc1cccc(Cc2cc(-c3ccccc3)nn(CC(=O)Nc3ccc(F)cc3)c2=O)c1 | > 50 | > 50 | > 50 | > 50 | – | – | – | Non-toxic
COc1ccc(Cc2cc(-c3ccc(F)cc3)nn(CC(=O)Nc3ccc(Br)cc3)c2=O)cc1 | > 50 | > 50 | > 50 | > 50 | – | – | – | Non-toxic
Cc1cc(Cc2ccccc2)c(=O)n(CC(=O)Nc2ccc(F)cc2)n1 | > 50 | > 50 | > 50 | > 50 | – | – | – | Non-toxic
COc1ccc(Cc2cc(-c3ccc(C)cc3)nn(CC(=O)Nc3ccc(Br)cc3)c2=O)cc1 | > 50 | > 50 | > 50 | > 50 | – | – | – | Non-toxic

Continued, in another order:

EC50 [1] [µM] | EC50 (HL-60 [3]) [µM] | EC50 [4] [µM] | EC50 (fMet-Leu-Phe receptor) [µM] | Efficacy [5] [%] | Efficacy [6] [%] | Efficacy [7] [%] | SMILES | Activity (HL-60 [2])
> 50 | > 50 | > 50 | > 50 | – | – | – | COc1cccc(Cc2cc(-c3ccc(C)cc3)nn(CC(=O)Nc3ccc4c(c3)OCO4)c2=O)c1 | Non-toxic
> 50 | > 50 | – | – | 55 | 70 | – | COc1ccc(-c2cc(C)nn(CC(=O)Nc3ccc(Br)cc3)c2=O)cc1 | Non-toxic
> 50 | > 50 | – | – | 80 | 75 | – | COc1cc(Cc2cc(C)nn(CC(=O)Nc3ccc(I)cc3)c2=O)cc(OC)c1 | Non-toxic
> 50 | > 50 | > 50 | > 50 | – | – | – | COc1ccc(Cc2cc(Cc3ccccc3)nn(CC(=O)Nc3ccc(Br)cc3)c2=O)cc1 | Non-toxic
> 50 | > 50 | > 50 | > 50 | – | – | – | COc1cccc(Cc2cc(-c3cccs3)nn(CC(=O)Nc3ccc(F)cc3)c2=O)c1 | Non-toxic
> 50 | > 50 | > 50 | > 50 | – | – | – | COc1ccc(Cc2cc(-c3ccc(OC)cc3)nn(CC(=O)Nc3ccc(Br)cc3)c2=O)cc1 | Non-toxic
> 50 | > 50 | > 50 | > 50 | – | – | – | Cc1ccc(=O)n(CC(=O)Nc2ccc(I)cc2)n1 | Non-toxic
> 50 | > 50 | – | – | 80 | 65 | – | COc1cccc(Cc2cc(C3CCCCC3)nn(CC(=O)Nc3ccc(Br)cc3)c2=O)c1 | Non-toxic
> 50 | > 50 | – | – | 115 | – | 85 | Cc1cc(N)c(=O)n(CC(=O)Nc2ccc(Br)cc2)n1 | Non-toxic
> 50 | > 50 | – | – | 110 | 130 | – | Cc1cc(Cc2cccc(F)c2)c(=O)n(CC(=O)Nc2ccc(Br)cc2)n1 | Non-toxic
> 50 | > 50 | > 50 | > 50 | – | – | – | Cc1cc(Cc2ccc(C#N)cc2)c(=O)n(CC(=O)Nc2ccc(Br)cc2)n1 | Non-toxic
> 50 | > 50 | > 50 | > 50 | – | – | – | COc1ccc(Cc2cc(-c3ccc(Cl)cc3)nn(CC(=O)Nc3ccc(Br)cc3)c2=O)cc1 | Non-toxic
> 50 | > 50 | > 50 | > 50 | – | – | – | CC1=NN(CC(=O)Nc2ccc(I)cc2)C(=O)CC1 | Non-toxic
> 50 | > 50 | > 50 | > 50 | – | – | – | Cc1cc(Cc2ccc(C(F)(F)F)cc2)c(=O)n(CC(=O)Nc2ccc(Br)cc2)n1 | Non-toxic
> 50 | > 50 | > 50 | > 50 | – | – | – | Cc1cc(NC(=O)c2ccc(Br)cc2)c(=O)n(CC(=O)Nc2ccc(Br)cc2)n1 | Non-toxic
> 50 | > 50 | > 50 | > 50 | – | – | – | COc1ccc(-c2cc(Cc3cccc(OC)c3)c(=O)n(CC(=O)Nc3ccc(F)cc3)n2)cc1 | Non-toxic
> 50 | > 50 | > 50 | > 50 | – | – | – | COc1cccc(Cc2cc(-c3cccs3)nn(CC(=O)Nc3ccc4c(c3)OCO4)c2=O)c1 | Non-toxic
> 50 | > 50 | > 50 | > 50 | – | – | – | COc1cccc(Cc2cc(-c3ccccc3)nn(CC(=O)Nc3ccc4c(c3)OCO4)c2=O)c1 | Non-toxic
> 50 | > 50 | > 50 | > 50 | – | – | – | COc1cccc(Cc2cc(-c3ccc(F)cc3)nn(CC(=O)Nc3ccc4c(c3)OCO4)c2=O)c1 | Non-toxic
